Values after ≈ are worked out from the molar mass of the structure shown.
Assays:
[1] = pH stability in Britton–Robinson buffer; assay type: physicochemical
How it was run: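 Compound was dissolved at 0.05% (w/v) in Britton–Robinson buffer over pH 1.4–10. The amount remaining was quantified by HPLC.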

[2] = Thermogravimetric analysis; assay type: physicochemical; conditions: TGA
[3] = Static in vitro digestion simulation; assay type: in vitro ADME, human; conditions: oral, gastric and intestinal phases, 37 °C
How it was run: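 Static digestion of 50 mg test compound ran at 37 °C with stirring. Oral phase: saliva pH 7.0 (1.5 mM CaCl₂, 75 U/mL amylase), sampled at 5 min. Samples were heat-stopped (100 °C, 5 min), centrifuged and filtered, and glucose was measured by kit.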

[4] = system: HFD-fed C57BL/6 N mice; test: Immunoblot of tissue lysates from HFD-fed mice; assay type: in vivo, mouse; conditions: 0.2 g/L in drinking water, 16 weeks
How it was run: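 Mice were on a 16-week 60% kcal-fat HFD with test compound at 0.2 g/L in drinking water or plain water. Liver, gWAT and BAT lysates came from median-body-weight mice. Equal protein was run on SDS-PAGE, transferred to nitrocellulose and blocked in 5% skim milk. Primary antibodies (ACC, FAS, UCP1, p-PLIN, HSP90) ran overnight at 4 °C, then secondary 2–3 h at room temperature. Detection was by ECL with band densitometry, n = 4 per group.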

[5] = Water solubility evaluation; assay type: physicochemical; conditions: deionized water
How it was run: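 Compound was added to deionized water to supersaturation and stirred for 24 h at 25 °C. The mixture was centrifuged at 8000 × g, 25 °C, for 20 min. The supernatant was freeze-dried and the residue weighed.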

[6] = TGA; cited from earlier work
[7] = system: HFD-fed C57BL/6 N mice; test: HFD-induced obesity in mice: body weight, intake, tissue weight, histology; assay type: in vivo, mouse; conditions: 0.2 g/L in drinking water, 16 weeks
How it was run: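 Eight-week-old C57BL/6N mice were kept on a 60% kcal-fat HFD for 16 weeks with test compound at 0.2 g/L in drinking water ad libitum, or plain water. Estimated intake was about 0.675 mg/mouse/day. Body weight was taken weekly and food/water every other day (n = 10). Median-weight mice gave formalin-fixed paraffin sections (gWAT 7 μm, liver 5 μm), H&E stained (n = 5). Adipocyte size came from about 3,000 cells, four images per mouse. Data are mean ± SEM.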

[8] = Storage stability in aqueous solution; assay type: physicochemical; conditions: 1 month, 25 °C
How it was run: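 Aqueous solutions of 1–2% (w/v) were held at 25 °C for up to 1 month. Compound remaining in the supernatant at 0, 7, 15 and 30 days was quantified by HPLC.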

[9] = system: HFD-fed C57BL/6 N mice; test: Serum analysis of HFD-fed mice; assay type: in vivo, mouse; conditions: 0.2 g/L in drinking water, 16 weeks
How it was run: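 After 16 weeks of 60% kcal-fat HFD with test compound at 0.2 g/L in drinking water or plain water, mice were euthanised with CO2. Blood was taken by cardiac puncture. An automated chemistry analyser measured serum cholesterol, TG, ALT, AST and glucose (n = 5 per group). Data are mean ± SEM with one-way ANOVA and Dunnett's or Tukey's test.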

[10] = system: rats; conditions: cited from earlier work
[11] = vs sucrose; stated without own test, ref not given; cited from earlier work
[12] = system: mammalian mucosal α-glucosidase (rat intestinal acetone powder, RIAP); test: Glucose generation rate; assay type: in vitro ADME; conditions: 5 mg/mL substrate, RIAP-derived α-glucosidase, 2 h
How it was run: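 Rat intestinal acetone powder (0.5 g) was extracted in 10 mL 100 mM sodium phosphate (pH 6.2) at 4 °C for 24 h and centrifuged. The supernatant was freeze-dried and re-dissolved in 10 mL of the same buffer as α-glucosidase. Test compound at 5 mg/mL was incubated with the enzyme. Aliquots were taken at 0, 10, 20, 30, 60 and 120 min, heat-inactivated for 10 min, and glucose was measured with a glucose assay kit.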

Which “Initial concentration retained at pH 1.4” value ([1]; pH 1.4, 0.05% (w/v) in Britton–Robinson buffer) does the source give for rebaudioside A [Reb A] here?
Its value is 25.26 ± 3.19%.

And the “Initial concentration retained at pH 2” value ([1]; pH 2, 0.05% (w/v) in Britton–Robinson buffer)?
The value was 82.67 ± 2.39%.

What about the “Initial concentration retained at pH 10” value ([1]; pH 10, 0.05% (w/v) in Britton–Robinson buffer) of the same compound?
Its value is 84.56 ± 1.68%.

And the “Temperature at which second-stage mass loss commenced” value [2]?
Its value is 280–290 °C.

What about the “Initial mass retained at 597 °C” value ([2]; 597 °C) of the same compound?
Its value is 9.92 ± 0.45%.

And the “Initial mass retained, second-stage mass loss” value ([2]; stage commencing at approximately 280–290 °C)?
The value was 19.89 ± 1.67%.

What about the “Hydrolysis in in vitro simulated digestion” value [3] of the same compound?
Its value is 2%.

What about the “ACC protein expression in liver” value [4] of the same compound?
Its value is “increased”.

What about the “p-PLIN protein level in gWAT” value ([4]; vs control) of the same compound?
The value was “substantially decreased”.

And the Water solubility ([5]; stirred 24 h at 25 °C)?
The Water solubility was 5.10 ± 2.93 mg/mL.

What about the “Second-stage mass loss temperature previously reported” value [6] of the same compound?
The value was 284.71 °C.

And the “Crown-like structure (CLS) in gWAT, inflammatory indicator” value [7]?
Its value is “significantly increased”.

And the “Number of large adipocytes in gWAT” value [7]?
Its value is “remained unchanged”.

What about the “Water intake and food consumption” value [7] of the same compound?
Its value is “comparable across the groups”.

What about the gWAT weight [7] of the same compound?
The gWAT weight was “did not increase”.

And the Body weight ([7]; vs control)?
Its Body weight is “no effect”.

What about the “Initial concentration remaining after storage, 1% (w/v) aqueous solution” value ([8]; 1% (w/v)) of the same compound?
Its value is 52.61 ± 1.69%.

And the “Initial concentration remaining after storage, 2% (w/v) aqueous solution” value ([8]; 2% (w/v))?
The value was 32.14 ± 3.78%.

And the “Serum TG” value [9]?
Its value is “remained unchanged”.

And the Serum cholesterol [9]?
The Serum cholesterol was “remained unchanged”.

What about the “No-observed-adverse-effect level (NOAEL)” value [10] of the same compound?
The value was 4100 mg/kg/day.

What about the “Sweetness relative to sucrose” value [11] of the same compound?
Its value is 250 times.

What about the Glucose released [12] of the same compound?
Its Glucose released is “almost no glucose release”.

For `C=C1C[C@@]23CC[C@H]4[C@@](C)(CCC[C@@]4(C)C(=O)O[C@@H]4O[C@H](CO)[C@@H](O)[C@H](O)[C@H]4O)[C@@H]2CC[C@]1(O[C@@H]1O[C@H](CO)[C@@H](O)[C@H](O)[C@H]1O[C@@H]1O[C@H](CO)[C@@H](O)[C@H](O)[C@H]1O)C3` [ST, stevioside], which “Hydrolysis in in vitro simulated digestion” value [3] is on record?
The value was 2%.

What about the solubility at 24 h [5] of the same compound?
The solubility at 24 h was 11 ± 3.11 mg/mL (≈ 13.6 mM).

What about the “Sweetness relative to sucrose” value [11] of the same compound?
Its value is 250 times.

And the Glucose released [12]?
Its Glucose released is “almost no glucose release”.

From publication PMC12618661 (NPJ Science of Food, 2025)
